According to ChEMBL document CHEMBL1136925, “Structure-activity relationship of cyanine tau aggregation inhibitors” (J Med Chem, 2009):
Active and inactive are the calls of the source. The rule behind the calls is not given here.

What was measured:
Brain [1] = assay: Induction of apoptosis in human tau P301L mutant expressing JNPL3 transgenic mouse brain slice assessed as change in alpha-tubulin level at 1 nM after 7 days by densitometry; type: tissue-based; conditions: 168 h, 0.001 µM
Summary of the method: (§1)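 Cortex and hippocampus slices (400 μm) cut from postnatal day 10 JNPL3 mouse brain, cultured 14 days on membrane inserts in 25% serum medium, then dosed for 7 days. The contralateral hemisphere received DMSO vehicle (0.008% final) as within-animal control. Slices were sonicated in cold RIPA with protease/phosphatase inhibitors and spun 20,000g for 20 min at 4°C. Supernatant α-tubulin and cleaved PARP1 were immunoblotted and quantified by densitometry (n = 3), normalized to vehicle.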

Homo sapiens [2] = species on record: Homo sapiens; assay: Induction of human tau aggregation in human tau P301L mutant expressing JNPL3 transgenic mouse brain slices at >=300 nM
[3] = Inhibition of His-tagged human recombinant 2N4R tau protein aggregation assessed as inhibition octadecyl sulphate-induced fibrillation by filter trap assay
Brain [4] = assay: Induction of apoptosis in human tau P301L mutant expressing JNPL3 transgenic mouse brain slice assessed as cleaved PARP1 after 7 days by densitometry; type: tissue-based; conditions: 168 h; summary of the method: as §1
Homo sapiens [5] = species on record: Homo sapiens; assay: Inhibition of human tau aggregation in human tau P301L mutant expressing JNPL3 transgenic mouse brain slices at 0.1 nM to 1 uM after 7 days; type: tissue-based
Summary of the method: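 Slices from postnatal day 10 JNPL3 mice were cultured 14 days, then exposed 7 days to compound (0.1 nM–1 μM). The contralateral hemisphere received DMSO (0.008%) as control. RIPA extracts were equalized for total protein, incubated in 1% sarkosyl for 30 min at room temperature, and spun 100,000g for 1 h at 20°C. The insoluble pellet was boiled in SDS buffer, immunoblotted with CP27 and quantified by densitometry (n = 3) relative to vehicle.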

Homo sapiens [6] = species on record: Homo sapiens; assay: Inhibition of human tau aggregation in human tau P301L mutant expressing JNPL3 transgenic mouse brain slices at 100 nM
Homo sapiens [7] = species on record: Homo sapiens; assay: Inhibition of His-tagged human recombinan2N4R tau protein aggregation assessed as inhibition octadecyl sulphate-induced fibrillation up to 10 uM by filter trap assay
Homo sapiens [8] = species on record: Homo sapiens; assay: Inhibition of His-tagged human recombinan2N4R tau protein aggregation assessed as inhibition octadecyl sulphate-induced fibrillation at 10 uM by filter trap assay

Row | SMILES | IC50 [3] | other results
1 | CCCN1/C(=C/C=C/C2=[N+](CCC)c3ccccc3C2(C)C)C(C)(C)c2ccccc21 | 2570 nM | 
2 | CCC(/C=C1\Sc2ccc(OC)cc2N1CCO)=C\c1sc2ccc(OC)cc2[n+]1CCO | 290 nM | 
3 | CCN1/C(=C/C(C)=C/c2sc3c4ccccc4ccc3[n+]2CC)Sc2c1ccc1ccccc21 | 3290 nM | 
4 | CC(/C=C1\Sc2ccccc2N1CCCS(=O)(=O)[O-])=C\c1sc2ccccc2[n+]1CCCS(=O)(=O)[O-].CC[n+]1ccccc1 | > 10000 nM | 
5 | CCCCCCN1/C(=C/C=C/c2sc3ccccc3[n+]2CCCCCC)Sc2ccccc21 | > 10000 nM | Activity (Homo sapiens [7]): inactive
6 | CCN1/C(=C/C=C/c2oc3ccccc3[n+]2CC)Oc2ccccc21 | > 10000 nM | Activity (Homo sapiens [8]): inactive

Continued, in another order:

Row | IC50 [3] | SMILES | other results
7 | 280 nM | CCN1/C(=C/C(C)=C/c2sc3ccccc3[n+]2CC)Sc2ccccc21.[I-] | Activity (Brain [1]): Non-toxic; Activity (Homo sapiens [2]): Active; Activity (Brain [4]): Non-toxic; Activity (Homo sapiens [5]): Active; Activity (Homo sapiens [6]): inactive
8 | 960 nM | CCN1/C(=C/C=C/c2sc3ccccc3[n+]2CC)Sc2ccccc21 | 
9 | 5000 nM | CCN1/C(=C/C=C/C=C/C=C/c2sc3ccccc3[n+]2CC)Sc2ccccc21 | 
10 | 2150 nM | CCN1/C(=C/C=C/C=C/c2sc3ccccc3[n+]2CC)Sc2ccccc21 [DITHIAZANINE IODIDE] | 
11 | 10000 nM | CCN1/C(=C/c2sc3ccccc3[n+]2CC)Sc2ccccc21 | 
